Measurements taken from ChEMBL document CHEMBL1157772, “In vitro cytotoxic activity of isolated acridones alkaloids from Zanthoxylum leprieurii Guill. et Perr” (Bioorg Med Chem, 2010).

Experiments:
Format in all cases: functional, cell-based
A549 = experiment: Cytotoxicity against human A549 cells after 48 hrs by resazurin reduction assay; conditions: A549, 48 h
Method in brief: (§1)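 Cell lines from ATCC, grown in MEM with Earle's salts, 10% fetal calf serum, vitamins, sodium pyruvate, non-essential amino acids, penicillin/streptomycin, at 37 °C, 5% CO2. Cells (5 × 10^3/well) adhered 16 h, then exposed 48 h to increasing concentrations in medium with 0.25% (v/v) final DMSO. Resazurin reduction read by fluorescence (ex 530/em 590 nm). IC50 as mean ± SD, two experiments in triplicate.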

[1] = Cytotoxicity against human WS1 cells after 48 hrs by resazurin reduction assay; conditions: WS1, 48 h; method in brief: as §1
DLD-1 = experiment: Cytotoxicity against human DLD1 cells after 48 hrs by resazurin reduction assay; conditions: DLD-1, 48 h; method in brief: as §1

| SMILES | IC50 (A549) | IC50 [1] | IC50 (DLD-1) |
| --- | --- | --- | --- |
| COc1cc(O)c2c(=O)c3ccccc3n(C)c2c1 | 31 µM | 51 µM | 27 µM |
| COc1c(O)cc2c(c1OC)c(=O)c1ccccc1n2C | 52 µM | 74 µM | 77 µM |
| COc1cc([C@@H]2c3cc4c(cc3[C@@H](O[C@@H]3O[C@@H]5CO[C@@H](C)O[C@H]5[C@H](O)[C@H]3O)[C@H]3COC(=O)[C@H]23)OCO4)cc(OC)c1O [ETOPOSIDE] | 16 µM | 4.3 µM | 10 µM |
| CCCCCCCCCCCCCCCCCCCCCCCC(=O)NCCc1ccc(O)cc1 | > 100 µM | > 100 µM | > 100 µM |
| COc1cc2ccc(=O)oc2cc1OC [SCOPARONE] | > 100 µM | > 100 µM | > 100 µM |
| COc1cc(O)cc2c1c(=O)c1ccccc1n2C [TEGERRARDIN A] | 36 µM | 42 µM | 71 µM |
| COc1cc2c(c(O)c1OC)c(=O)c1ccccc1n2C [ARBORININE] | 35 µM | 56 µM | 74 µM |
| COc1ccc([C@@H]2CC(=O)c3c(O)cc(O[C@@H]4O[C@H](CO[C@@H]5O[C@@H](C)[C@H](O)[C@@H](O)[C@H]5O)[C@@H](O)[C@H](O)[C@H]4O)cc3O2)cc1O [HESPERIDIN] | > 100 µM | > 100 µM | > 100 µM |
| COc1cc(O)c(OC)c2c1c(=O)c1ccccc1n2C | > 100 µM | > 100 µM | > 100 µM |
